From PubChem
hERG protect: hERG (human) protection from proarrhythmic block | Q12809 | CHO-hERG, FluxOR thallium flux, dofetilide IC70 present | 310,000 compounds, 0.51% hits | activation (rescue from dofetilide block), less the hit threshold, % at 10 µM;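 active = activation above the mean of controls blocked by dofetilide plus 5 SD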;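 also: thallium influx through hERG after potassium depolarization seen as dye fluorescence rise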
Kir21 inh: blocks the mouse Kir2.1 inward-rectifier potassium channel | P35561 | HEK293-Kir2.1, FluxOR thallium flux fluorescence; hits give low values | B-score at 10 µM | 310,000 compounds, 0.85% hits;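 active = fluorescence ratio B-score at or below minus 3 SD of library scores, with starting-brightness B-score within 2 SD, cut at about -4.2 in these data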;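 also: channel flux triggered by added potassium and thallium sulfate stimulus; B-score of peak minus minimum fluorescence over baseline after thallium stimulus; more negative B-score means stronger Kir2.1 block with less thallium influx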
KCNK9 block: human KCNK9 channel inhibition; 310,000 compounds, 1.2% hits; AID 488922; HEK293 KCNK9, FluxOR thallium flux fluorescence; hits give low values; B-score at 10 µM; Q9NPC2;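 active = ratio B-score over 3 SD below the library mean, with starting fluorescence within 5 SD of its mean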;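 also: negative B-score means less thallium flux so channel inhibition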
KCNQ1 act: potentiates or activates the human KCNQ1 potassium channel; CHO-K1 KCNQ1, thallium flux FluxOR fluorescence; hits give high values; B-score at 10 µM; 310,000 compounds, 0.35% hits; P51787;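 active = fluorescence ratio B-score, a plate-corrected score, at least three library SD, with initial intensity B-score within 5 SD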
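System: Stable KCNQ1 CHO-K1 line | Incubation: 90 min dye loading and 20 min compound exposure, both at room temperature | Measure: Ratio B score | Medium: Assay buffer for compound exposure, DMSO matched across wells | Compound dosing: Single-concentration screen | Probe or stimulus: K+/Tl+ depolarizing stimulus | Measured by: Kinetic FluxOR fluorescence, 10 s baseline plus 110 s post-stimulus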
KCNQ1 inh: inhibitors of human KCNQ1 potassium channel; CHO-K1 KCNQ1, FluxOR thallium flux fluorescence; hits give high values; B-score at 10 µM; 310,000 compounds, 1.3% hits;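 active = compounds whose thallium flux B-score, printed positive for inhibition, exceeds three library SD while starting fluorescence stays within three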;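 also: channel opened by potassium depolarization with thallium stimulus after 20 min compound exposure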
KCNK3 inh: human KCNK3 channel inhibition, primary screen | O14649 | B-score at 10 µM | AID 602410 | CHO-KCNK3 thallium flux, FluxOR fluorescence; hits give low values | 340,000 compounds, 0.84% hits;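 active = B-score under library mean minus 4 SD, starting fluorescence ratio at most library mean plus 5 SD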;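 also: more negative B-score means stronger inhibition of thallium flux through KCNK3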
Target sequence (O14649 whole entry, looked up): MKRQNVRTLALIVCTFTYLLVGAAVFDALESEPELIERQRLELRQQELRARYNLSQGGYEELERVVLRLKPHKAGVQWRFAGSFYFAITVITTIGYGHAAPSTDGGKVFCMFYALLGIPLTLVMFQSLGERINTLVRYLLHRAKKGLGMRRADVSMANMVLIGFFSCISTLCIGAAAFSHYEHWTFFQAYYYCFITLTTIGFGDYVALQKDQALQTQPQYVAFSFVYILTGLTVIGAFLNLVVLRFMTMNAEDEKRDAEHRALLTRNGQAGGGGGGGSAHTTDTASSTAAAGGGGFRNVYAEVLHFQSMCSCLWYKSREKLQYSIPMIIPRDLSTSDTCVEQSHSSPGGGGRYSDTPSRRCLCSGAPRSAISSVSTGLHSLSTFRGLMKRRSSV
KCNK9 block conf: confirmation of human KCNK9 potassium channel inhibitors. shares compounds with KCNK9 block. HEK293 KCNK9 cells, FluxOR thallium flux fluorescence. inhibition, % at 10 µM. 4,900 compounds, 43% hits. AID 492992;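 active = thallium signal inhibited by more than 5 SD of the compound-free buffer control wells, on both duplicate plates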;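 also: 0% = assay buffer control wells without compound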
Kir2-1 spec: tests whether KCNK9 modulators also affect mouse Kir2.1. shares compounds with KCNK9 block. Kir2.1 cells, FluxOR thallium flux fluorescence. inhibition, % at 10 µM. 4,900 compounds, 4% hits;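 active = thallium signal drop more than 5 SD beyond the mean of the no-compound control wells, seen in both duplicate plates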;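 also: signal is fluorescence rise after thallium addition divided by baseline fluorescence; plate controls were assay buffer only for no effect and full block by chlorpromazine control for full effect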
KCNK9 uninduced: non-induced cell nonspecific activity of KCNK9 modulators | 4,900 compounds, 40% hits | non-induced KCNK9-HEK293, FluxOR thallium flux | shares compounds with KCNK9 block | inhibition, % at 10 µM;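 active = thallium signal drop beyond 5 SD of the untreated control mean, on both duplicate plates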;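 also: plate controls were buffer only IC0 wells for no effect and SID17386958 at its maximal inhibitory level for full effect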
The depositor's hits bear a star; i = inactive; / = no result given. Hits are enriched below; roughly 3.7% of the tested compounds scored in any of these assays.

SMILES	hERG protect	Kir21 inh	KCNK9 block	KCNQ1 act	KCNQ1 inh	KCNK3 inh	KCNK9 block conf	Kir2-1 spec	KCNK9 uninduced
O=C(Nc1nc(-c2ccncc2)cs1)c1ccco1	-8	-0.42	i	i	i	i	/	/	/
O=C(NCc1ccco1)C1CCCN(S(=O)(=O)c2ccc(Br)cc2)C1 (stereo unspecified)	-2	-0.05	i	i	i	i	/	/	/
O=C(CN1CCN(c2ccccc2Cl)CC1)NC1CCCc2ccccc21 (stereo unspecified)	-10	0.3	i	i	i	i	i	i	i
Cc1c(NC(=O)c2cccc(NC(=O)Cc3ccccc3F)c2)c(=O)n(-c2ccccc2)n1C	/	/	/	/	/	i	/	/	/
Cc1ccc(C)c2c1cc(C)c1nnc(SCC(=O)Nc3nc4c(s3)CCCC4)n12	-4	-0.03	i	i	i	i	/	/	/
CC1CCN(CC(=O)n2c3c(c4ccccc42)CCCC3)CC1	-9	0.23	i	i	i	i	i	i	i
CN(C)c1nccc(N(Cc2ccccc2)Cc2ccccc2)c1C#N	-6	0.09	i	i	i	i	i	i	24%*
CCc1nc2sccc2c(=O)n1N	-3	1.9	i	i	i	i	/	/	/
C/C(=N\Nc1ccc(Cl)c(C(=O)O)c1)c1ccccn1	-10	-0.01	i	i	i	i	/	/	/
Cc1ccc(S(=O)(=O)NNC(=O)C(O)(c2ccccc2C)c2ccccc2C)cc1	-8	-1.1	i	i	i	i	/	/	/
O=c1c2ccccc2nc(SCc2cccc(F)c2)n1Cc1ccco1	-14	-1.2	-16*	i	i	i	55%*	i	54%*
O=C(Nc1cccc(S(=O)(=O)N2CCCCCC2)c1)c1cncc(Br)c1	/	/	/	/	/	i	/	/	/
Fc1cccc(Cl)c1CSc1ccc(-c2cccnc2)nn1	-8	-0.28	-11*	i	i	i	33%*	i	i
Cc1cccc(-c2cc(C(=O)Nc3ccncc3)c3ccccc3n2)c1	-3	-0.85	i	i	i	i	/	/	/
COc1cccc(NC(=O)CSc2nnc3ccc(-c4ccccn4)nn23)c1	-4	0.3	i	i	i	i	/	/	/
NC(=O)c1ccc(C2SCC(=O)N2CCc2ccccc2)cc1 (stereo unspecified)	/	/	/	/	/	i	/	/	/
CCOC(=O)C1=C(CSc2nc(C)cc(C)c2C#N)OC(N)=C(C#N)C1c1ccccc1 (stereo unspecified)	-16	1.6	-14*	i	i	i	56%*	i	48%*
Nc1c(-c2ccccc2)c(CSc2nc3ccccc3[nH]2)nn1-c1ccc(Cl)cc1	-8	-1.2	-9.3*	i	i	i	60%*	i	28%*
Cc1cc(C(=O)N2CCCC(N3CCN(c4cccc(C(F)(F)F)c4)CC3)C2)nn1C (stereo unspecified)	-7	0.07	i	i	i	i	i	i	i
COc1cc(OC)nc(Oc2cccc(C(F)(F)F)c2)n1	-7	0.18	-10*	i	i	i	48%*	i	38%*
CCOC(=O)C(C)On1c(-c2ccccc2)nc2ccc([N+](=O)[O-])cc21 (stereo unspecified)	-16	-1.4	i	i	i	i	/	/	/
COC(=O)c1ccc(C(C(=O)NC2CCCCC2)N(Cc2ccc(F)cc2)C(=O)Cc2cccs2)cc1 (stereo unspecified)	-3	-1.5	-11*	i	i	i	i	i	31%*
O=C(Cn1ncc2c3ccccc3n(Cc3ccccc3)c2c1=O)NCCCN1CCCC1=O	-9	-1.2	i	i	i	i	/	/	/
NS(=O)(=O)c1ccc(NC(=O)COC(=O)c2cnccn2)cc1	-4	-0.19	i	i	i	i	/	/	/
Cc1ccc(C)c(NS(=O)(=O)c2cc(C(=O)N3CCc4ccccc4C3)ccc2Cl)c1	4	-0.53	-17*	i	i	i	57%*	i	36%*
SMILES	hERG protect	Kir21 inh	KCNK9 block	KCNQ1 act	KCNQ1 inh	KCNK3 inh	KCNK9 block conf	Kir2-1 spec	KCNK9 uninduced
O=C(NCc1ccco1)c1cccc(S(=O)(=O)N2CCc3ccccc32)c1	-7	-0.7	i	i	i	i	/	/	/
O=C(O)c1cccc(-c2nc3ccccc3[nH]2)c1	1	-1.6	i	i	i	i	/	/	/
CCN(c1ccccc1)c1cc(C)nc2nc(C)nn12	-6	-0.69	i	i	i	i	/	/	/
O=C(O)c1cccc2c1C(=O)c1cc([N+](=O)[O-])ccc1-2	/	/	/	/	/	i	/	/	/
O=C(C1CCN(S(=O)(=O)c2cccc3nsnc23)CC1)N1CC=C(c2ccccc2)CC1	-6	-0.75	i	i	i	i	/	/	/
N#C/C(=C\c1cn[nH]c1-c1ccccc1)C(=O)NC1CCCCCC1	-8	1.1	i	i	i	i	i	i	i
CC(=O)N1CC(c2ccccc2)C(c2ccc(Cl)cc2)=N1 (stereo unspecified)	-7	-0.82	-9*	i	i	i	i	i	i
COC(=O)C1=C(C)OC(N)=C(C#N)C1c1c(C)nn(-c2ccccc2)c1Cl (stereo unspecified)	-18	0.03	-13*	i	i	i	37%*	i	i
O=C1CC(Cc2ccccc2)C(=O)N1CCc1ccc2c(c1)OCO2 (stereo unspecified)	-5	-0.08	i	i	i	i	/	/	/
Cc1nn2c(N3CCN(c4ccccn4)CC3)cc(C(C)C)nc2c1-c1ccccc1	-7	-0.47	-12*	i	i	i	63%*	i	38%*
O=C(c1oc2ccccc2c1CSCc1ccccc1)N1CCN(c2ncccn2)CC1	-13	-0.13	-9.6*	i	i	i	23%*	i	i
COc1ccc(Cl)cc1Nc1ncnc2sc(C)c(S(=O)(=O)N3CCC(C)CC3)c12	-11	-1.2	-9.7*	i	i	i	48%*	i	34%*
